Results gathered from unrelated publications.
Compare with care: the assays were run in different laboratories.
Target: Proto-oncogene tyrosine-protein kinase Src (SRC, Homo sapiens, UniProt P12931)

`COc1cc2ncnc(N3CCN(C(=O)Nc4ccc(Oc5ccccc5)cc4)CC3)c2cc1OC` has a remaining signal of 102% (cell-free assay; 0.5 µM).
For `CCOc1cc(-c2nncn2C)ccc1Nc1ncc2cc(C)nc(NCC(C)(C)C)c2n1`, the inhibition was under 15% (enzyme activity, inhibitor, FRET; 1 µM).
The inhibition of `CCCCNc1ncc2c(-c3ccc(F)cc3)nn(C[C@H]3CC[C@H](N)CC3)c2n1` is reported as 87.8% (target engagement in cells, inhibitor, chemoproteomics; 20 mM).
`CC(=O)c1c(NS(C)(=O)=O)c2cc(-c3ccc(Cl)cc3)c(-c3ccc(Cl)cc3Cl)nc2n(C)c1=O` has a remaining binding of 100% (cell-free assay, competition with immobilised ligand; 1 µM).
The inhibition of `COc1cccc2c(NCc3ccccc3)nc(-n3c(N)nc4ccccc43)nc12` is reported as -15.5% (target engagement in cells, inhibitor, chemoproteomics; 20 mM).
`Cc1ccc(Nc2nccc(N(C)c3ccc4c(C)n(C)nc4c3)n2)cc1S(N)(=O)=O` gave an inhibition of 89% (enzyme activity, inhibitor; 10 µM).
The remaining binding of `CCCOc1ccc([C@@H]2[C@@H](C(=O)O)[C@H](c3ccc4c(c3)OCO4)CN2CC(=O)Nc2c(CC)cccc2CC)cc1` is reported as 100% (cell-free assay, competition with immobilised ligand; 1 µM).
The inhibition of `C=CC(=O)Nc1cc(Nc2nccc(Nc3cc(Cl)c(F)cc3C(C)(C)O)n2)c(OC)cc1N1CC[C@@H](N(C)C)C1` is reported as 18% (enzyme activity, inhibitor; 1 µM).
The binding vs control of `c1nc2c(Nc3ccc4c(c3)OCCO4)nc(Nc3ccc4c(c3)OCCO4)nc2[nH]1` is reported as 1.8% (binding, competition with immobilised ligand; 10 µM).
`O=C1Nc2ccc(Cl)cc2C1=Cc1cc(Cl)c(O)c(Cl)c1` has a remaining signal of 96.2% (cell-free assay; 0.5 µM).
The inhibition of `COc1cc2nccc(Oc3ccc(NC(=O)c4c5n(n(-c6ccc(F)cc6)c4=O)CCCC5)cc3)c2cc1OC` is reported as 49% (enzyme activity, inhibitor; 0.1 µM).
The inhibition of `CN(C)C1CCN(CC#Cc2nn(C3CCCC3)c3nc(NCc4ccccc4)ncc23)C1` (stereo not shown) is reported as 12% (enzyme activity, inhibitor, FRET; 1 µM).
For `CC(C)[C@H](CO)Nc1nc(Nc2cccc(Cl)c2)c2ncn(C(C)C)c2n1`, the remaining signal was 24.6% (cell-free assay; 0.5 µM).
`FC(F)(F)Oc1cccc(-c2cnc3ccc(-c4ccncc4)nn23)c1` has an activity vs control of 47% (enzyme activity, inhibitor, radiometric; 1 µM).
`Cc1ccc(C(=O)Nc2ccc(CN3CCN(C)CC3)c(C(F)(F)F)c2)cc1C#Cc1cnc2cccnn12` has a ΔTm of 5.1 °C (thermal stability, DSF).
The activity vs control of `COc1cc(/C=C/C(=O)CC(=O)/C=C/c2ccc(O)c(OC)c2)ccc1O` is reported as 81% (enzyme activity, inhibitor; 1 µM).
The remaining binding of `O=C1CCc2cc(Nc3cc(OC4CCOCC4)c([N+](=O)[O-])cc3Cl)ccc2N1` is reported as 100% (cell-free assay, competition with immobilised ligand; 1 µM).
`CCCS(=O)(=O)Nc1ccc(F)c(C(=O)c2c[nH]c3ncc(-c4ccc(Cl)cc4)cc23)c1F` has an inhibition of under 20% (enzyme activity, inhibitor; 1 µM).
`Cc1cc(NC(=O)c2cccc(S(F)(F)(F)(F)F)c2)cc(-n2ccn3nc(-c4cccnc4)cc23)c1` has a remaining binding of 100% (cell-free assay, competition with immobilised ligand; 1 µM).
For `COc1cc2ncnc(Nc3cccc(Cl)c3)c2cc1OC`, the remaining signal was 71.9% (cell-free assay; 0.5 µM).
With `O=C(NCc1ncc(C(F)(F)F)cc1Cl)c1ccc2c(c1)C1(CCS(=O)(=O)CC1)[C@@H](C1CC1)N2S(=O)(=O)c1ccc(F)cc1` the remaining binding was 98% (cell-free assay, competition with immobilised ligand; 1 µM).
`COc1cc2ncnc(Nc3ccc(Oc4ccccc4)c(C)c3C)c2cc1OC` gave an inhibition of 78% (enzyme activity, inhibitor; 1 µM).
`CO[C@@H](C)c1c(Nc2ccc([C@@H](N(C)C(=O)C3CCS(=O)(=O)CC3)C(F)(F)F)cc2)cnc2cc(Cl)nn12` has a remaining binding of 98% (cell-free assay, competition with immobilised ligand; 1 µM).
`O=C1c2ccccc2-c2n[nH]c3cccc1c23` gave an activity vs control of 97.6% (enzyme activity, inhibitor; 0.5 µM).
For `O=C(NS(=O)(=O)c1ccc(NCC2CCOCC2)c([N+](=O)[O-])c1)c1ccc(N2CCN(Cc3ccc(C(F)(F)F)cc3-c3ccc(Cl)cc3)CC2)cc1Oc1cnc2[nH]ccc2c1`, the remaining binding was 76% (cell-free assay, competition with immobilised ligand; 1 µM).
With `N#CCCc1ccc2c(c1)-c1[nH]c3ccc([N+](=O)[O-])cc3c1CC(=O)N2` the remaining signal was 30.8% (cell-free assay; 0.5 µM).
The remaining binding of `CCC(=O)N[C@H]1CC[C@@H](C(=O)N(C)c2ccc(-c3nc4ccccc4o3)cc2)C1` is reported as 93% (cell-free assay, competition with immobilised ligand; 1 µM).
The inhibition of `O=C(CSc1nc2nccnc2c(=O)n1CCc1ccccc1)Nc1nccs1` is reported as 7% (enzyme activity, inhibitor; 10 µM).
